Experimental data published in paper PMC10651396 (The Journal of Cell Biology, 2023).
Where no end group is shown, it is not given here.

T1: His-Cap1/2 (CP) (Saccharomyces cerevisiae, UniProt P13517+P28495)
T1 sequence (P28495 1-268): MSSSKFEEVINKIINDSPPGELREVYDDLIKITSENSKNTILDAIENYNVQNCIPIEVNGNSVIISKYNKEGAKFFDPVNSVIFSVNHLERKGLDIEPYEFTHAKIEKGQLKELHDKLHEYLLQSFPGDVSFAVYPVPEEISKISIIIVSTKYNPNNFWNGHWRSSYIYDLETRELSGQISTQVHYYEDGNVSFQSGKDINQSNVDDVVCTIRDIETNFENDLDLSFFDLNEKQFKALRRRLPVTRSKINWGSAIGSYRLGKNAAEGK
T1 sequence (P13517 1-287): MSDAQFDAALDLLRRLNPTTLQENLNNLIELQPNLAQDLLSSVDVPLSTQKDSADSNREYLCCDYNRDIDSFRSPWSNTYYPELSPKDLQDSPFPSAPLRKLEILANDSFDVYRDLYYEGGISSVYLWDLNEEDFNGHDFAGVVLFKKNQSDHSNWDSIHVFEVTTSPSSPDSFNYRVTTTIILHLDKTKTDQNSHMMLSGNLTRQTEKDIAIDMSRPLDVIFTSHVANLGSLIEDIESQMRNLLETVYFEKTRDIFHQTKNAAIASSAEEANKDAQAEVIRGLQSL

T2: His-Cap1/2^D44A (S. cerevisiae, UniProt P28495 1-268; P13517 1-287, D44A)
T2 sequence (looked up) 1: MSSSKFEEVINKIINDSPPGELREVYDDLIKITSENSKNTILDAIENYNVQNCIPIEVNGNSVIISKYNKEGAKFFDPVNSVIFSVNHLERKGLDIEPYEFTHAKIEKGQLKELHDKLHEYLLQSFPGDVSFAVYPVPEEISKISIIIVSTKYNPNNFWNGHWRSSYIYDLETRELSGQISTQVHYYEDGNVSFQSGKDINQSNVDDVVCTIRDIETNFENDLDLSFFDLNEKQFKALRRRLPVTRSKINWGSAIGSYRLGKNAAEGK
T2 sequence (looked up) 2: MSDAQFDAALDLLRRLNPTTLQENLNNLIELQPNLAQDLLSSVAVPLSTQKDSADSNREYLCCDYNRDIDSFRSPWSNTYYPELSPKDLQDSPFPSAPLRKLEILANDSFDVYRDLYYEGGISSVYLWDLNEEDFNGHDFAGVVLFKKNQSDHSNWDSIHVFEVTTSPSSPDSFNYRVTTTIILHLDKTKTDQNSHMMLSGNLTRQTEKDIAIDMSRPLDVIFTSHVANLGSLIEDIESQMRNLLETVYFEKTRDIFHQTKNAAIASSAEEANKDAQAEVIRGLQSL

T3: 6-histidine-tagged actin capping protein (His-Cap1/2) (S. cerevisiae, UniProt P28495 1-268; P13517 1-287)
T3 sequence (looked up) 1: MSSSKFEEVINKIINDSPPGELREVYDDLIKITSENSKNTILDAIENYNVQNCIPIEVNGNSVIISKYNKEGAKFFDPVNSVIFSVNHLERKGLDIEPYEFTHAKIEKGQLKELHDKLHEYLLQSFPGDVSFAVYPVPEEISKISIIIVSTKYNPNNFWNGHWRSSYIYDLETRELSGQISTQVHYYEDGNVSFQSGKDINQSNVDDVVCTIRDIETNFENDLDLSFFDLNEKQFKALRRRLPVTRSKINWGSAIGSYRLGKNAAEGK
T3 sequence (looked up) 2: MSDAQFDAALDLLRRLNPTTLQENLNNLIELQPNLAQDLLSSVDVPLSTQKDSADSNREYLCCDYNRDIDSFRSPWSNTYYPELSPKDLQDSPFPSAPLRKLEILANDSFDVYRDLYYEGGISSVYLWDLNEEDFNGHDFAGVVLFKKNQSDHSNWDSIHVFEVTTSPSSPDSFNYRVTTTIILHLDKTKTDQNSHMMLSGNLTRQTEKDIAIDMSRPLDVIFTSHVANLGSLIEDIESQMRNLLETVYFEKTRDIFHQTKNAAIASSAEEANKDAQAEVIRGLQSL

T4: His-Cap1/2^D88A (S. cerevisiae, UniProt P28495 1-268; P13517 1-287, D88A)
T4 sequence (looked up) 1: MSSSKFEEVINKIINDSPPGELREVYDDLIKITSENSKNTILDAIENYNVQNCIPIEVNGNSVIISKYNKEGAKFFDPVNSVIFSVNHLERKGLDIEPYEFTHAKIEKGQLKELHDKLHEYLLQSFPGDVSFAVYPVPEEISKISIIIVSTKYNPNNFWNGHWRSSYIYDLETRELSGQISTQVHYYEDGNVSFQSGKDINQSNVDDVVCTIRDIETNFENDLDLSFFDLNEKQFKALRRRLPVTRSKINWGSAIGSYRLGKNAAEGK
T4 sequence (looked up) 2: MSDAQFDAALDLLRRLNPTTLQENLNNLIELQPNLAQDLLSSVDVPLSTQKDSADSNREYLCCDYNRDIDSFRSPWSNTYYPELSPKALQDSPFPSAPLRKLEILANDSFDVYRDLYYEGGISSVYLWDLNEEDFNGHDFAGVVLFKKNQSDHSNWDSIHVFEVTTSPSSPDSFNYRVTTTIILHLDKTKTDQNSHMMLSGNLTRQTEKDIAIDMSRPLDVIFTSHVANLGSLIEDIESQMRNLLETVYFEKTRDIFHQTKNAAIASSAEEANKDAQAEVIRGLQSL

T5: His-Cap1/2^D64A (S. cerevisiae, UniProt P28495 1-268; P13517 1-287, D64A)
T5 sequence (looked up) 1: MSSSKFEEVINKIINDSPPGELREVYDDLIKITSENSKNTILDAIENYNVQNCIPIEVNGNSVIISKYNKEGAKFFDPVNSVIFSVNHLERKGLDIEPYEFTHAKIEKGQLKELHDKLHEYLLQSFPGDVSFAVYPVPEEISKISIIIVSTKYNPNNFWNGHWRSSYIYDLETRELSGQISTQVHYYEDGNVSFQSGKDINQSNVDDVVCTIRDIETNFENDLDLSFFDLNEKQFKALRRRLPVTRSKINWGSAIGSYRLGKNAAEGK
T5 sequence (looked up) 2: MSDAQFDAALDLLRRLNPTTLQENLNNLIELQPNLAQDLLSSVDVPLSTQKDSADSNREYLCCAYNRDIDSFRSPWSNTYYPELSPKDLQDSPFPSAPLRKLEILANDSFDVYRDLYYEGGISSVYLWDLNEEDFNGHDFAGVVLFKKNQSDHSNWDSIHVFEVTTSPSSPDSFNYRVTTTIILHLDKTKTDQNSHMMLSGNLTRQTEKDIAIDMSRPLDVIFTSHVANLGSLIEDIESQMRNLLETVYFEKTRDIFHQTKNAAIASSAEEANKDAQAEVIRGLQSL


Assays:
His-Cap1/2 (CP) = target: T1, His-Cap1/2 (CP); format: biochemical; conditions: in words; yeast actin, CP 100 nM, 500 nM peptide
His-Cap1/2 = test: GST pulldown of capping protein by GST-CPI motif fusions; format: binding, Saccharomyces cerevisiae; conditions: in words; SDS-PAGE and Coomassie staining; His-Tda2 added with Aim21 fusions
Method in brief: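 Recombinant GST-CPI fusions and His-Cap1/2 were expressed in BL21 codon plus E. coli, affinity-purified, and dialyzed into PBS. GST protein (10 μg) was bound to glutathione Sepharose for 30 min at 4°C. Equimolar His-protein (His-Tda2 also for Aim21) was added for another 30 min. Resin was washed three times in PBS with 0.1–0.5% Triton X-100. Each pulldown was repeated independently.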

His-Cap1/2^D44A = target: T2, His-Cap1/2^D44A; test: pull-down
[1] = target: T3, 6-histidine-tagged actin capping …; test: pull-down
His-Cap1/2^D88A = target: T4, His-Cap1/2^D88A; test: pull-down
His-Cap1/2^D64A = target: T5, His-Cap1/2^D64A; test: pull-down
[2] = test system: rabbit skeletal muscle actin; test: Pyrene actin polymerization assay, substance alone; format: biochemical; conditions: in words, capping protein 100 nM, 1 µM actin, 20% pyrene-labeled
Method in brief: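 Rabbit skeletal muscle G-actin in G-buffer (pH 8, 0.2 mM ATP) was spun at 100,000 × g for 30 min at 4°C. It was Mg-exchanged (10 mM EGTA, 1 mM MgCl2) for 10 min at room temperature. Polymerization was started with 50 mM KCl, 2 mM MgCl2, 1 mM ATP and 1 mM EGTA (final). Pyrene fluorescence was read over time at ex 365/em 406 nm. Relative rate came from three independent assays, mean ± SEM.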

binding result (His-Cap1/2^D44A)	binding result [1]	binding result (His-Cap1/2^D88A)	binding result (His-Cap1/2^D64A)	Molecule	effect on the capping function of CP (His-Cap1/2 (CP))	further results
binds	binds	binds	binds	GST-Aim21^CPI (Aim21 491-545) with His-Tda2 (Tda2/Aim21 complex) (complex, S. cerevisiae) chain 1: QAKTGPLGGTRRGRGPRGRKLPSKVASVEKIEEDDNTNKIEIFNNWNVSSSFSKE chain 2: MSMQIEIKDGRSDNSPLPERKLVTLIQESYDSLKDDNEINLSTESTSNLLIKLVLEKLEKHSSLYKYIASVTTLNIEGLNEENANFSLKNDIGASWESKKDGIFNYKLEDKNNNECYLITILWLHK	–	–
binds	binds	binds	binds	KETKPLVHPNKNRTRGPRRKLPTRV (domain or fragment, S. cerevisiae) [GST-Bsp1^CPI (Bsp1 552-576)]	–	–
binds	binds	binds	binds	SNPDLPNKSNLKFNKPKGPLRKRRT (domain or fragment, S. cerevisiae) [GST-Twf1^CPI (Twf1 308-332)]	–	–

Second part, the molecule before the results:

Molecule	binding result (His-Cap1/2^D44A)	binding result [1]	binding result (His-Cap1/2^D88A)	binding result (His-Cap1/2^D64A)	effect on the capping function of CP (His-Cap1/2 (CP))	further results
SNPDLPNKSNLKFNKPKGPLRKRRT [Twf1^CPI]	–	–	–	–	had no effect	–
KETKPLVHPNKNRTRGPRRKLPTRV [Bsp1^CPI]	–	–	–	–	partially inhibited the capping function of CP	–
KTGPLGGTRRGRGPRGRKLPSKVASVEKIEEDDNTNKIEIFNNWNVSS [Aim21^CPI]	–	–	–	–	partially inhibited the capping function of CP	–
GST-Inp51: GST fused to Inp51 fragment (874–900) (SIAGPTHSPTPIPEPKRGRKLPPPSSD; also: GST fusion, end not given here)	–	–	–	–	–	interaction with His-Cap1/2 in GST pulldown (His-Cap1/2): failed to pull down
CP: 6-histidine–tagged yeast actin capping protein, Cap1/Cap2 heterodimer (protein, UniProt P28495 2-268; P13517 2-287, looked up, His6 tag) F-actin-capping protein … 1: SSSKFEEVINKIINDSPPGELREVYDDLIKITSENSKNTILDAIENYNVQNCIPIEVNGNSVIISKYNKEGAKFFDPVNSVIFSVNHLERKGLDIEPYEFTHAKIEKGQLKELHDKLHEYLLQSFPGDVSFAVYPVPEEISKISIIIVSTKYNPNNFWNGHWRSSYIYDLETRELSGQISTQVHYYEDGNVSFQSGKDINQSNVDDVVCTIRDIETNFENDLDLSFFDLNEKQFKALRRRLPVTRSKINWGSAIGSYRLGKNAAEGK F-actin-capping protein … 2: SDAQFDAALDLLRRLNPTTLQENLNNLIELQPNLAQDLLSSVDVPLSTQKDSADSNREYLCCDYNRDIDSFRSPWSNTYYPELSPKDLQDSPFPSAPLRKLEILANDSFDVYRDLYYEGGISSVYLWDLNEEDFNGHDFAGVVLFKKNQSDHSNWDSIHVFEVTTSPSSPDSFNYRVTTTIILHLDKTKTDQNSHMMLSGNLTRQTEKDIAIDMSRPLDVIFTSHVANLGSLIEDIESQMRNLLETVYFEKTRDIFHQTKNAAIASSAEEANKDAQAEVIRGLQSL	–	–	–	–	–	ability to cap actin filaments ([2]; listed as CP^1*): no ability to cap actin filaments; ability to cap actin filaments ([2]; listed as CP^2*): equivalent capping ability to CP
